# Results published in ChEMBL document CHEMBL5058577, “EUbOPEN Chemogenomics Library 2 (Multiplex)” (2022).
# Tested on: U2OS
# Experiment: Multiplex assay against U2OS
# Format: toxicity, cell-based
# Settings: human
# How it was run: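 Live cells were stained at seeding with Hoechst33342, BioTracker Green Microtubule Cytoskeleton Dye, MitoTracker Red and Annexin V Alexa Fluor 680. Following compound addition, they were imaged on a CQ1 microscope at 37°C and 5% CO2 and gated by CellPathfinder machine learning into Hoechst high-intensity objects or normal cells, with normal cells split into healthy, pyknosed or fragmented nuclei and pyknosed cells into mitotic or apoptotic. Tubulin, mitochondrial-mass and membrane-permeability phenotypes are per cents of healthy-nucleus cells.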
# [1] = 12 h, 1 µM, compound concentration 1 uM, replicate 1
# [2] = 12 h, 1 µM, compound concentration 1 uM, replicate 2
# [3] = 12 h, 10 µM, compound concentration 10 uM, replicate 1
# [4] = 12 h, 10 µM, compound concentration 10 uM, replicate 2
# [5] = 24 h, 1 µM, compound concentration 1 uM, replicate 1
# [6] = 24 h, 1 µM, compound concentration 1 uM, replicate 2
# [7] = 24 h, 10 µM, compound concentration 10 uM, replicate 1
# [8] = 24 h, 10 µM, compound concentration 10 uM, replicate 2
# [9] = 48 h, 1 µM, compound concentration 1 uM, replicate 1
# [10] = 48 h, 1 µM, compound concentration 1 uM, replicate 2
# [11] = 48 h, 10 µM, compound concentration 10 uM, replicate 1
# [12] = 48 h, 10 µM, compound concentration 10 uM, replicate 2
structure (smiles),measurement,setting,value
COc1ccc2c(c1OCc1ccccc1)C[C@@H](C(=O)O)N(C(=O)C(c1ccccc1)c1ccccc1)C2 [OLODANRIGAN],Population Apoptotic (%),[1],82%
same,Population Fragmented Nuclei (%),[1],31%
same,Population Healthy Nuclei (%),[1],59%
same,Population Hoechst High Intensity Objects (%),[1],2%
same,Population Membrane Permeable-Phenotype (%),[1],4%
same,Population Mitochondria Different-Phenotype (%),[1],0%
same,Population Mitotic Cells (%),[1],17%
same,Population Normal (%),[1],97%
same,Population Pyknosed Nuclei (%),[1],8%
same,Population Tubulin-Different-Phenotype (%),[1],1%
same,Total Cell Count,[1],286
same,Population Apoptotic (%),[2],66%
same,Population Fragmented Nuclei (%),[2],18%
same,Population Healthy Nuclei (%),[2],75%
same,Population Hoechst High Intensity Objects (%),[2],3%
same,Population Membrane Permeable-Phenotype (%),[2],6%
same,Population Mitochondria Different-Phenotype (%),[2],4%
same,Population Mitotic Cells (%),[2],33%
same,Population Normal (%),[2],96%
same,Population Pyknosed Nuclei (%),[2],5%
same,Population Tubulin-Different-Phenotype (%),[2],2%
same,Total Cell Count,[2],112
same,Population Apoptotic (%),[3],78%
same,Population Fragmented Nuclei (%),[3],30%
same,Population Healthy Nuclei (%),[3],64%
same,Population Hoechst High Intensity Objects (%),[3],1%
same,Population Membrane Permeable-Phenotype (%),[3],6%
same,Population Mitochondria Different-Phenotype (%),[3],1%
same,Population Mitotic Cells (%),[3],21%
same,Population Normal (%),[3],98%
same,Population Pyknosed Nuclei (%),[3],5%
same,Population Tubulin-Different-Phenotype (%),[3],2%
same,Total Cell Count,[3],273
same,Population Apoptotic (%),[4],81%
same,Population Fragmented Nuclei (%),[4],26%
same,Population Healthy Nuclei (%),[4],63%
same,Population Hoechst High Intensity Objects (%),[4],0%
same,Population Membrane Permeable-Phenotype (%),[4],2%
same,Population Mitotic Cells (%),[4],18%
same,Population Normal (%),[4],99%
same,Population Pyknosed Nuclei (%),[4],10%
same,Total Cell Count,[4],110
same,Population Apoptotic (%),[5],87%
same,Population Fragmented Nuclei (%),[5],25%
same,Population Healthy Nuclei (%),[5],64%
same,Population Hoechst High Intensity Objects (%),[5],0%
same,Population Membrane Permeable-Phenotype (%),[5],2%
same,Population Mitochondria Different-Phenotype (%),[5],0%
same,Population Mitotic Cells (%),[5],12%
same,Population Normal (%),[5],99%
same,Population Pyknosed Nuclei (%),[5],10%
same,Population Tubulin-Different-Phenotype (%),[5],2%
same,Total Cell Count,[5],311
same,Population Apoptotic (%),[6],55%
same,Population Fragmented Nuclei (%),[6],18%
same,Population Healthy Nuclei (%),[6],74%
same,Population Hoechst High Intensity Objects (%),[6],2%
same,Population Membrane Permeable-Phenotype (%),[6],9%
same,Population Mitochondria Different-Phenotype (%),[6],6%
same,Population Mitotic Cells (%),[6],44%
same,Population Normal (%),[6],97%
same,Population Pyknosed Nuclei (%),[6],6%
same,Population Tubulin-Different-Phenotype (%),[6],5%
same,Total Cell Count,[6],143
same,Population Apoptotic (%),[7],83%
same,Population Fragmented Nuclei (%),[7],27%
same,Population Healthy Nuclei (%),[7],66%
same,Population Hoechst High Intensity Objects (%),[7],1%
same,Population Membrane Permeable-Phenotype (%),[7],4%
same,Population Mitochondria Different-Phenotype (%),[7],0%
same,Population Mitotic Cells (%),[7],16%
same,Population Normal (%),[7],98%
same,Population Pyknosed Nuclei (%),[7],5%
same,Population Tubulin-Different-Phenotype (%),[7],1%
same,Total Cell Count,[7],318
same,Population Apoptotic (%),[8],50%
same,Population Fragmented Nuclei (%),[8],22%
same,Population Healthy Nuclei (%),[8],72%
same,Population Hoechst High Intensity Objects (%),[8],0%
same,Population Mitochondria Different-Phenotype (%),[8],1%
same,Population Mitotic Cells (%),[8],50%
same,Population Normal (%),[8],100%
same,Population Pyknosed Nuclei (%),[8],4%
same,Population Tubulin-Different-Phenotype (%),[8],2%
same,Total Cell Count,[8],123
same,Population Apoptotic (%),[9],91%
same,Population Fragmented Nuclei (%),[9],22%
same,Population Healthy Nuclei (%),[9],70%
same,Population Hoechst High Intensity Objects (%),[9],3%
same,Population Membrane Permeable-Phenotype (%),[9],4%
same,Population Mitochondria Different-Phenotype (%),[9],1%
same,Population Mitotic Cells (%),[9],8%
same,Population Normal (%),[9],96%
same,Population Pyknosed Nuclei (%),[9],7%
same,Population Tubulin-Different-Phenotype (%),[9],2%
same,Total Cell Count,[9],483
same,Population Apoptotic (%),[10],78%
same,Population Fragmented Nuclei (%),[10],14%
same,Population Healthy Nuclei (%),[10],77%
same,Population Hoechst High Intensity Objects (%),[10],4%
same,Population Membrane Permeable-Phenotype (%),[10],3%
same,Population Mitochondria Different-Phenotype (%),[10],3%
same,Population Mitotic Cells (%),[10],21%
same,Population Normal (%),[10],95%
same,Total Cell Count,[10],184
same,Population Apoptotic (%),[11],88%
same,Population Fragmented Nuclei (%),[11],20%
same,Population Healthy Nuclei (%),[11],71%
same,Population Hoechst High Intensity Objects (%),[11],1%
same,Population Membrane Permeable-Phenotype (%),[11],5%
same,Population Mitochondria Different-Phenotype (%),[11],1%
same,Population Mitotic Cells (%),[11],11%
same,Population Normal (%),[11],98%
same,Population Pyknosed Nuclei (%),[11],8%
same,Population Tubulin-Different-Phenotype (%),[11],3%
same,Total Cell Count,[11],451
same,Population Apoptotic (%),[12],85%
same,Population Fragmented Nuclei (%),[12],18%
same,Population Healthy Nuclei (%),[12],77%
same,Population Membrane Permeable-Phenotype (%),[12],7%
same,Population Mitochondria Different-Phenotype (%),[12],6%
same,Population Mitotic Cells (%),[12],14%
same,Population Pyknosed Nuclei (%),[12],4%
same,Population Tubulin-Different-Phenotype (%),[12],5%
same,Total Cell Count,[12],163
